Measured values reported in ChEMBL document CHEMBL1153606, “Microwave assisted synthesis of new indophenazine 1,3,5-trisubstruted pyrazoline derivatives of benzofuran and their antimicrobial activity” (2009).
≈ marks a conversion by molar mass, not a printed value. Calls of active or inactive are those of the source. No cut-off for these calls is given here.

Key:
Candida albicans = assay: Antifungal activity against Candida albicans after 30 to 72 hrs by agar culture method; assay type: functional, organism-based
In short: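 Agar well assay on C. albicans: compounds at a range of concentrations in DMF were loaded into 6 mm wells. Plates were incubated at 30 °C for 30–72 h. Inhibition zones were read in mm against standard drugs.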

Streptococcus pyogenes [1] = assay: Antibacterial activity against multidrug-resistant Streptococcus pyogenes after 20 hrs by cylinder and well method; assay type: functional
In short: (§1)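 Agar diffusion assay: organisms grown overnight on 2% agar with 5% sheep blood under 10% CO2. Inocula were diluted in Ringer solution, treated in Todd–Hewitt medium and spread on agar plates. Drug spots were applied, with about 5 × 10^3 CFU/spot. Plates were held at 37 °C for 20 h. Inhibition zones were read in mm against standard drugs and vehicle.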

Streptococcus pyogenes [2] = assay: Antibacterial activity against multidrug-resistant Streptococcus pyogenes after 24 hrs by broth microdilution method; assay type: functional
In short: (§2)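 MIC was determined in Mueller–Hinton broth.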

Staphylococcus aureus [3] = assay: Antibacterial activity against multidrug-resistant Staphylococcus aureus after 24 hrs by broth microdilution method; assay type: functional; in short: as §2
Staphylococcus aureus [4] = assay: Antibacterial activity against multidrug-resistant Staphylococcus aureus after 20 hrs by cylinder and well method; assay type: functional; in short: as §1
[5] = test system: Salmonella enterica subsp. enterica; assay: Antibacterial activity against multidrug-resistant Salmonella typhi after 24 hrs by broth microdilution method; assay type: functional, Salmonella enterica subsp. enterica serovar Typhi; in short: as §2
[6] = test system: Salmonella enterica subsp. enterica; assay: Antibacterial activity against multidrug-resistant Salmonella typhi after 20 hrs by cylinder and well method; assay type: functional, Salmonella enterica subsp. enterica serovar Typhi; in short: as §1
Streptococcus agalactiae [7] = assay: Antibacterial activity against multidrug-resistant Streptococcus agalactiae after 24 hrs by broth microdilution method; assay type: functional; in short: as §2
Streptococcus agalactiae [8] = assay: Antibacterial activity against multidrug-resistant Streptococcus agalactiae after 20 hrs by cylinder and well method; assay type: functional; in short: as §1
Streptococcus pneumoniae [9] = assay: Antibacterial activity against multidrug-resistant Streptococcus pneumoniae after 20 hrs by cylinder and well method; assay type: functional; in short: as §1
Streptococcus pneumoniae [10] = assay: Antibacterial activity against multidrug-resistant Streptococcus pneumoniae after 24 hrs by broth microdilution method; assay type: functional; in short: as §2
Pseudomonas aeruginosa [11] = assay: Antibacterial activity against multidrug-resistant Pseudomonas aeruginosa after 24 hrs by broth microdilution method; assay type: functional; in short: as §2
Pseudomonas aeruginosa [12] = assay: Antibacterial activity against multidrug-resistant Pseudomonas aeruginosa after 20 hrs by cylinder and well method; assay type: functional; in short: as §1
Escherichia coli [13] = assay: Antibacterial activity against multidrug-resistant Escherichia coli after 20 hrs by cylinder and well method; assay type: functional; in short: as §1
Escherichia coli [14] = assay: Antibacterial activity against multidrug-resistant Escherichia coli broth after 24 hrs by broth microdilution method; assay type: functional; in short: as §2

Structure (SMILES) | Activity (Candida albicans) | inhibition zone (IZ) (Streptococcus pyogenes [1]) | MIC (Streptococcus pyogenes [2]) | MIC (Staphylococcus aureus [3]) | inhibition zone (IZ) (Staphylococcus aureus [4]) | MIC [5] | inhibition zone (IZ) [6] | MIC (Streptococcus agalactiae [7]) | inhibition zone (IZ) (Streptococcus agalactiae [8]) | inhibition zone (IZ) (Streptococcus pneumoniae [9]) | MIC (Streptococcus pneumoniae [10]) | MIC (Pseudomonas aeruginosa [11]) | inhibition zone (IZ) (Pseudomonas aeruginosa [12]) | inhibition zone (IZ) (Escherichia coli [13]) | MIC (Escherichia coli [14])
COc1ccc(C2CC(c3cc4ccccc4o3)=NN2C(=O)Cn2c3ccccc3c3nc4ccccc4nc32)cc1 (stereo not drawn) | inactive | 14 mm | 23.5 µg/mL (≈ 42.6 µM) | 8 µg/mL (≈ 14.5 µM) | 12 mm | 12 µg/mL (≈ 21.8 µM) | 11 mm | 19 µg/mL (≈ 34.4 µM) | 14 mm | 16 mm | 4.5 µg/mL (≈ 8.16 µM) | 12.5 µg/mL (≈ 22.7 µM) | 13 mm | 17 mm | 5 µg/mL (≈ 9.06 µM)
O=C(Cn1c2ccccc2c2nc3ccccc3nc21)N1N=C(c2cc3ccccc3o2)CC1c1ccccc1O (stereo not drawn) | inactive | 10 mm | 26 µg/mL (≈ 48.4 µM) | 6 µg/mL (≈ 11.2 µM) | 13 mm | 8.5 µg/mL (≈ 15.8 µM) | 13 mm | 22 µg/mL (≈ 40.9 µM) | 11 mm | 12 mm | 9.5 µg/mL (≈ 17.7 µM) | 3.5 µg/mL (≈ 6.51 µM) | 15 mm | 18 mm | 1 µg/mL (≈ 1.86 µM)
O=C(Cn1c2ccccc2c2nc3ccccc3nc21)N1N=C(c2cc3ccccc3o2)CC1c1ccc(Cl)cc1 (stereo not drawn) | inactive | 14 mm | 22 µg/mL (≈ 39.6 µM) | 16.5 µg/mL (≈ 29.7 µM) | 8 mm | 16 µg/mL (≈ 28.8 µM) | 10 mm | 28 µg/mL (≈ 50.4 µM) | 10 mm | 15 mm | 5.5 µg/mL (≈ 9.89 µM) | 16.5 µg/mL (≈ 29.7 µM) | 10 mm | 7 mm | 22.5 µg/mL (≈ 40.5 µM)
O=C(O)c1ccccc1C1CC(c2cc3ccccc3o2)=NN1C(=O)Cn1c2ccccc2c2nc3ccccc3nc21 (stereo not drawn) | inactive | 10 mm | 30.5 µg/mL (≈ 53.9 µM) | 8.5 µg/mL (≈ 15 µM) | 12 mm | 15 µg/mL (≈ 26.5 µM) | 8 mm | 24 µg/mL (≈ 42.4 µM) | 10 mm | 12 mm | 10.5 µg/mL (≈ 18.6 µM) | 6.5 µg/mL (≈ 11.5 µM) | 14 mm | 11 mm | 13 µg/mL (≈ 23 µM)
CCn1cc(C(=O)O)c(=O)c2cc(F)c(N3CCNCC3)cc21 [NORFLOXACIN] |  | 30 mm | 2.6 µg/mL (≈ 8.14 µM) | 1.5 µg/mL (≈ 4.7 µM) | 28 mm | 20.2 µg/mL (≈ 63.3 µM) | 24 mm | 22 µg/mL (≈ 68.9 µM) | 32 mm | 22 mm | 0.12 µg/mL (≈ 0.376 µM) | 1.8 µg/mL (≈ 5.64 µM) | 28 mm | 20 mm | 1.3 µg/mL (≈ 4.07 µM)
COc1ccccc1C1CC(c2cc3ccccc3o2)=NN1C(=O)Cn1c2ccccc2c2nc3ccccc3nc21 (stereo not drawn) | inactive | 15 mm | 22.5 µg/mL (≈ 40.8 µM) | 7.5 µg/mL (≈ 13.6 µM) | 11 mm | 15.5 µg/mL (≈ 28.1 µM) | 7 mm | 25 µg/mL (≈ 45.3 µM) | 9 mm | 10 mm | 11.5 µg/mL (≈ 20.8 µM) | 14.5 µg/mL (≈ 26.3 µM) | 12 mm | 9 mm | 16.5 µg/mL (≈ 29.9 µM)
O=C(Cn1c2ccccc2c2nc3ccccc3nc21)N1N=C(c2cc3ccccc3o2)CC1c1ccc(O)cc1 (stereo not drawn) | inactive | 15 mm | 20.5 µg/mL (≈ 38.1 µM) | 6.5 µg/mL (≈ 12.1 µM) | 14 mm | 19.5 µg/mL (≈ 36.3 µM) | 8 mm | 32.5 µg/mL (≈ 60.5 µM) | 8 mm | 12 mm | 8.5 µg/mL (≈ 15.8 µM) | 26 µg/mL (≈ 48.4 µM) | 8 mm | 10 mm | 14 µg/mL (≈ 26 µM)
CN(C)c1ccc(C2CC(c3cc4ccccc4o3)=NN2C(=O)Cn2c3ccccc3c3nc4ccccc4nc32)cc1 (stereo not drawn) | inactive | 9 mm | 25.5 µg/mL (≈ 45.2 µM) | 7 µg/mL (≈ 12.4 µM) | 14 mm | 9.5 µg/mL (≈ 16.8 µM) | 10 mm | 36.5 µg/mL (≈ 64.6 µM) | 7 mm | 13 mm | 9 µg/mL (≈ 15.9 µM) | 14 µg/mL (≈ 24.8 µM) | 11 mm | 10 mm | 13.5 µg/mL (≈ 23.9 µM)
O=C(Cn1c2ccccc2c2nc3ccccc3nc21)N1N=C(c2cc3ccccc3o2)CC1c1ccco1 (stereo not drawn) | inactive | 8 mm | 30 µg/mL (≈ 58.6 µM) | 10.5 µg/mL (≈ 20.5 µM) | 10 mm | 16.5 µg/mL (≈ 32.3 µM) | 9 mm | 26.5 µg/mL (≈ 51.8 µM) | 10 mm | 14 mm | 5.6 µg/mL (≈ 10.9 µM) | 21 µg/mL (≈ 41.1 µM) | 8 mm | 10 mm | 15 µg/mL (≈ 29.3 µM)
C[C@@H]1CN(c2c(F)c(N)c3c(=O)c(C(=O)O)cn(C4CC4)c3c2F)C[C@H](C)N1 [SPARFLOXACIN] |  | 38 mm | 15 µg/mL (≈ 38.2 µM) | 0.25 µg/mL (≈ 0.637 µM) | 36 mm | 0.5 µg/mL (≈ 1.27 µM) | 34 mm | 12 µg/mL (≈ 30.6 µM) | 38 mm | 34 mm | 0.04 µg/mL (≈ 0.102 µM) | 4.6 µg/mL (≈ 11.7 µM) | 33 mm | 30 mm | 0.26 µg/mL (≈ 0.663 µM)
